Columns and labels:
Rattus norvegicus [1] = test: In vivo accumulation 5-HTP in striatum of rat brain at 10 umol/Kg; format: functional
Summary of the method: (§1)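 Nonreserpinised male Sprague–Dawley rats (180–220 g) given drug as hydrochloride sc in saline, 30 min before aromatic L-amino acid decarboxylase inhibitor NSD 1015; killed 30 min after NSD 1015. Striatum and limbic system (rhinal fissure landmark) dissected. 5-HTP or DOPA measured by ion-pair reversed-phase HPLC with electrochemical detection, ng/g; means ± SEM, n = 3–7 per dose group, Dunnett's test vs control.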

Rattus norvegicus [2] = test: In vivo accumulation of 5-HTP in limbic of rat brain for following at 10 umol/Kg; format: functional; summary of the method: as §1
Rattus norvegicus [3] = test: In vivo accumulation of dopamine in striatum of rat brain at 3.2 umol/Kg; format: functional; summary of the method: as §1
Rattus norvegicus [4] = test: In vivo accumulations of dopamine in limbic of rat brain for at 3.2 umol/Kg; format: functional; summary of the method: as §1
Rattus norvegicus [5] = test: In vivo accumulation of 5-HTP in limbic of rat brain at 3.2 umol/Kg; format: functional; summary of the method: as §1
Rattus norvegicus [6] = test: In vivo accumulations of dopamine in limbic of rat brain at 32 umol/Kg; format: functional; summary of the method: as §1
Rattus norvegicus [7] = test: In vivo accumulation of dopamine in striatum of rat brain at 10 umol/Kg; format: functional; summary of the method: as §1
[8] = biological target: T1, 5-hydroxytryptamine receptor 1A (Rattus norvegicus, UniProt P19327); test: Affinity for 5-hydroxytryptamine 1A receptor site
T1 sequence (P19327 whole entry): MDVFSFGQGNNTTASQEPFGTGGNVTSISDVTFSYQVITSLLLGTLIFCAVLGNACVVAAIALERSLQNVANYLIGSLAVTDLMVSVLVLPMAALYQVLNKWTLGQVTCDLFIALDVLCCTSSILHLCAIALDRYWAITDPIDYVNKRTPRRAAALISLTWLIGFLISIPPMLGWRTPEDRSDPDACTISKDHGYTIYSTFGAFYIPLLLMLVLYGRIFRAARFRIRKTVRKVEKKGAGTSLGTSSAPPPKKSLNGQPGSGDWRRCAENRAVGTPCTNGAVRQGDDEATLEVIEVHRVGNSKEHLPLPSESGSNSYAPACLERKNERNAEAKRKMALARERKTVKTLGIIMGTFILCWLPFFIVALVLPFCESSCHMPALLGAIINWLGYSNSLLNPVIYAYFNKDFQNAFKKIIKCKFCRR
Summary of the method: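 Rat (male Sprague–Dawley) cortex plus hippocampus homogenised in 50 mM Tris-HCl with 4.0 mM CaCl2 and 5.7 mM ascorbate, pH 7.5, washed, pooled (≥6 rats), pargyline 10 μM pretreated. Incubated at 37 °C for 10 min with 2 nM [3H]-8-OH-DPAT and 1–300 nM competitor. Filtered, scintillation counted; 10 μM 5-HT defines nonspecific binding. Ki from nonlinear least-squares using Kd 1.4 nM.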

Rattus norvegicus [9] = test: In vivo accumulation of 5-HTP in limbic of rat brain for following at 32 umol/Kg; format: functional; summary of the method: as §1
Rattus norvegicus [10] = test: In vivo accumulation 5-HTP in striatum of rat brain striatum at 32 umol/Kg; format: functional; summary of the method: as §1
Rattus norvegicus [11] = test: In vivo accumulation of dopamine in striatum of rat brain at 32 umol/Kg; format: functional; summary of the method: as §1
Rattus norvegicus [12] = test: In vivo accumulations of dopamine in limbic of rat brain at 10 umol/Kg; format: functional; summary of the method: as §1
Rattus norvegicus [13] = test: In vivo accumulation of 5-HTP in limbic of rat brain for following at 32 umol/kg reserpine pretreatment; format: functional
Summary of the method: (§2)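 Male Sprague–Dawley rats pretreated with reserpine (8 μmol/kg, 4 h before), then given drug sc as hydrochloride in saline 30 min before NSD 1015 decarboxylase inhibition; killed 30 min later. Striatal and limbic 5-HTP or DOPA determined by ion-pair reversed-phase HPLC with electrochemical detection, ng/g; means ± SEM, n = 3–7; Dunnett's test vs reserpinised controls.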

Rattus norvegicus [14] = test: In vivo accumulation 5-HTP in striatum of rat brain striatum at 32 umol/kg reserpine pretreatment; format: functional; summary of the method: as §2
Rattus norvegicus [15] = test: In vivo accumulation of dopamine in striatum of rat brain at 32 umol/kg with reserpine pretreatment; format: functional; summary of the method: as §2
Rattus norvegicus [16] = test: In vivo accumulation 5-HTP in striatum of rat brain at 3.2 umol/Kg; format: functional; summary of the method: as §1

Row | SMILES | Dose (Rattus norvegicus [1]) | Dose (Rattus norvegicus [2]) | Dose (Rattus norvegicus [3]) | Dose (Rattus norvegicus [4]) | Dose (Rattus norvegicus [5]) | Dose (Rattus norvegicus [6]) | Dose (Rattus norvegicus [7]) | Ki [8] | Dose (Rattus norvegicus [9]) | Dose (Rattus norvegicus [10]) | Dose (Rattus norvegicus [11]) | Dose (Rattus norvegicus [12]) | Dose (Rattus norvegicus [13]) | Dose (Rattus norvegicus [14]) | Dose (Rattus norvegicus [15]) | Dose (Rattus norvegicus [16])
1 | CCCN(CCC)[C@@H]1CCCc2cccc(O)c2C1 | 60 µM/kg | 122 µM/kg | 1068 µM/kg | 408 µM/kg | 132 µM/kg | 437 µM/kg | 919 µM/kg | 29.7 nM | 76 µM/kg | 54 µM/kg | 1035 µM/kg | 314 µM/kg |  |  |  | 
2 | CCCN(CCC)[C@H]1CCCc2cccc(O)c2C1 | 98 µM/kg | 170 µM/kg | 1003 µM/kg | 331 µM/kg | 194 µM/kg |  | 830 µM/kg | > 300 nM |  |  |  | 381 µM/kg | 154 µM/kg | 74 µM/kg | 1934 µM/kg | 110 µM/kg

From ChEMBL document CHEMBL1124353, “(R)- and (S)-5,6,7,8-tetrahydro-1-hydroxy-N,N-dipropyl-9H-benzocyclohepten- 8-ylamine. Stereoselective interactions with 5-HT1A receptors in the brain” (J Med Chem, 1989)
